Assays:
[1] = Tested for the inhibitory activity against Glycosomal glyceraldehyde 3-phosphate dehydrogenase (gGAPDH) of Leishmania mexicana
In short: (§1)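 Recombinant glycosomal GAPDH overexpressed in E. coli and purified. Started with enzyme. Initial rates compared with a 5% DMSO control; NADH absorbance interference checked without enzyme. IC50 from ≥5 concentrations giving 5–80% inhibition.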

[2] = Tested for the inhibitory activity against Glycosomal glyceraldehyde 3-phosphate dehydrogenase (gGAPDH) of Trypanosoma brucei; in short: as §1
[3] = biological target: Glyceraldehyde-3-phosphate dehydrogenase (Homo sapiens, UniProt P04406); assay: Tested for the inhibitory activity against Glycosomal glyceraldehyde 3-phosphate dehydrogenase (gGAPDH) of human erythrocyte
Glyceraldehyde-3-phosphate dehydrogenase, sequence (P04406 whole entry): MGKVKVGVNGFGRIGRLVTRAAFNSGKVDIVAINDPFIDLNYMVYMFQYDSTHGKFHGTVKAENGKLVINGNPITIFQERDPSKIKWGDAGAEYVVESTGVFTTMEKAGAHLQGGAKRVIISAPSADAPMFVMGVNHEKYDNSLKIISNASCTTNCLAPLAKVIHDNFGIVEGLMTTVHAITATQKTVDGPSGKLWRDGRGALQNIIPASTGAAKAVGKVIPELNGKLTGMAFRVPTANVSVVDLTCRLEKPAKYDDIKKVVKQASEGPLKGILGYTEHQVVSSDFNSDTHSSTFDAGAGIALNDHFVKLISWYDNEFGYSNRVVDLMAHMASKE

[4] = Tested for the inhibitory activity against Glycosomal glyceraldehyd 3-phosphate dehydrogenase (gGAPDH) of Trypanosoma brucei
In short: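 Recombinant T. brucei gGAPDH expressed in E. coli. Reaction started with enzyme; NADH absorbance read. Activity from initial rates versus a DMSO-only control. IC50 from at least five inhibitor concentrations giving 5–80% inhibition.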

| SMILES | IC50 [1] | IC50 [2] | IC50 [3] | IC50 [4] |
| --- | --- | --- | --- | --- |
| COc1cccc(C(=O)N[C@@H]2[C@H](O)[C@@H](CO)O[C@H]2n2cnc3c(N)ncnc32)c1 | 0.3 mM | 2.2 mM | > 10 mM | – |
| Nc1ncnc2c1ncn2[C@@H]1O[C@H](CO)[C@@H](O)[C@H]1O [ADENOSINE] | 50 mM | 100 mM | 35 mM | – |
| Nc1ncnc2c1ncn2[C@@H]1O[C@H](CO)[C@@H](O)[C@H]1NC(=O)c1cccs1 | 2.4 mM | 5 mM | > 10 mM | – |
| Nc1ncnc2c1ncn2[C@@H]1O[C@H](CO)[C@@H](O)[C@H]1NC(=O)c1ccccc1 | 3.3 mM | 6 mM | > 10 mM | – |
| Nc1ncnc2c1nc(-c1cccs1)n2[C@@H]1O[C@H](CO)C(O)[C@H]1O (single isomer, unassigned) | 0.5 mM | – | 1.3 mM | 0.6 mM |
| Cc1nc(N)c2ncn([C@@H]3O[C@H](CO)[C@@H](O)[C@H]3O)c2n1 [2-METHYLADENOSINE] | 6 mM | 8 mM | > 10 mM | – |
| Nc1ncnc2c1nc(-c1ccccc1)n2[C@@H]1O[C@H](CO)[C@@H](O)[C@H]1O | – | 10 mM | 10 mM | – |

— ChEMBL document CHEMBL1127859, “Selective inhibition of trypanosomal glyceraldehyde-3-phosphate dehydrogenase by protein structure-based design: toward new drugs for the treatment of sleeping sickness” (J Med Chem, 1994)
